Experimental data: ChEMBL document CHEMBL4834477, “Synthesis and biological evaluation of novel purinyl quinazolinone derivatives as PI3Kδ-specific inhibitors for the treatment of hematologic malignancies” (Bioorg Med Chem, 2021)

Tests used:
SU-DHL-5 = experiment: Antiproliferative activity against human SU-DHL-5 cells assessed as cell viability at 10 uM by CellTiter-Glo luminescent cell viability assay (reference value: 100%); type: functional; details: read-out: Activity
MOLT-4 = experiment: Antiproliferative activity against human MOLT-4 cells assessed as cell viability at 20 uM by CellTiter-Glo luminescent cell viability assay (reference value: 100%); type: functional; details: read-out: Activity
[1] = target: PI3-kinase p110-alpha/p85-alpha (Homo sapiens, UniProt P42336); experiment: Inhibition of recombinant human full length N-terminal His-tagged p110alpha/p85alpha expressed in baculovirus expression system measured after 60 mins in presence of ATP by ATP-competitive binding assay
In short: (§1)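 SelectScreen ATP-competitive assay using 10-point titration with 1 μM top final compound concentration. Kinase, substrate and ATP mixed in 30 mM HEPES buffer and reacted 60 min. IC50 taken as the mean of three independent experiments.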

[2] = target: Phosphatidylinositol 4,5-bisphosphate 3-kinase catalytic subunit beta isoform (Homo sapiens, UniProt P42338); experiment: Inhibition of recombinant human full length His-tagged p110beta expressed in baculovirus expression system measured after 60 mins in presence of ATP by ATP-competitive binding assay; in short: as §1
[3] = target: Phosphatidylinositol 4,5-bisphosphate 3-kinase catalytic subunit gamma isoform (Homo sapiens, UniProt P48736); experiment: Inhibition of recombinant human full length His-tagged p110gamma expressed in baculovirus expression system measured after 60 mins in presence of ATP by ATP-competitive binding assay; in short: as §1
[4] = target: PI3-kinase p110-delta/p85-alpha (Homo sapiens, UniProt O00329); experiment: Inhibition of recombinant human full length His-tagged p110delta/p85alpha expressed in baculovirus expression system measured after 60 mins in presence of ATP by ATP-competitive binding assay; in short: as §1
Homo sapiens = organism: Homo sapiens; experiment: Selectivity ratio of IC50 for recombinant human full length His-tagged p110gamma expressed in baculovirus expression system to IC50 for recombinant human full length His-tagged p110delta/p85alpha expressed in baculovirus expression system

Sequence of Phosphatidylinositol 4,5-bisphosphate 3-kinase catalytic subunit beta isoform (P42338 whole entry, canonical isoform): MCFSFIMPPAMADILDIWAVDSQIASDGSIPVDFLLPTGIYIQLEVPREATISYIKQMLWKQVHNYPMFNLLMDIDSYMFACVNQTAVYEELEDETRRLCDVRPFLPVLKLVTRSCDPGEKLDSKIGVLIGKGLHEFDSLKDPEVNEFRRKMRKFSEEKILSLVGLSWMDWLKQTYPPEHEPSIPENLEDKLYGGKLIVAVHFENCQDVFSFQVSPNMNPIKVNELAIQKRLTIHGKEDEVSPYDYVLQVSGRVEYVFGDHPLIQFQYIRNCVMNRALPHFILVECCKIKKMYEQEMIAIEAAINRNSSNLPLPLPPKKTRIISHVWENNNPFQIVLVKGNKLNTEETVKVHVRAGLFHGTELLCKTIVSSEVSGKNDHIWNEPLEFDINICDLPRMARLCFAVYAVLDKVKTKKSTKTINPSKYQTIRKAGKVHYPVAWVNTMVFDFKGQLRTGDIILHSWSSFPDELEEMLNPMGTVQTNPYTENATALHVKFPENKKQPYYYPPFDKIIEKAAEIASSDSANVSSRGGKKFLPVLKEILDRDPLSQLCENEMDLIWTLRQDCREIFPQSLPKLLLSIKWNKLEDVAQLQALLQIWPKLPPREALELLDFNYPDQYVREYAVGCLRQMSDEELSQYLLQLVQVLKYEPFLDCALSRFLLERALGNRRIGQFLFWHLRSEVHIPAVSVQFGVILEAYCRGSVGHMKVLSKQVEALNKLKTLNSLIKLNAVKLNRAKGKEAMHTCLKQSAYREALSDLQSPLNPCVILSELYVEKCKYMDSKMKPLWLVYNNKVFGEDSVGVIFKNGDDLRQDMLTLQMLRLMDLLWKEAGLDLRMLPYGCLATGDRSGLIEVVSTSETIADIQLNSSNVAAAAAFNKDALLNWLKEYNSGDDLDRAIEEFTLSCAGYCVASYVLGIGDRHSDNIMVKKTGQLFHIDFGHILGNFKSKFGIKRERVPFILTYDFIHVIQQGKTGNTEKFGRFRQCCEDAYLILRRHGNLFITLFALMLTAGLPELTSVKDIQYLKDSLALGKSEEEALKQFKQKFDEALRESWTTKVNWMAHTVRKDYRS
Sequence of PI3-kinase p110-delta/p85-alpha (P27986 whole entry): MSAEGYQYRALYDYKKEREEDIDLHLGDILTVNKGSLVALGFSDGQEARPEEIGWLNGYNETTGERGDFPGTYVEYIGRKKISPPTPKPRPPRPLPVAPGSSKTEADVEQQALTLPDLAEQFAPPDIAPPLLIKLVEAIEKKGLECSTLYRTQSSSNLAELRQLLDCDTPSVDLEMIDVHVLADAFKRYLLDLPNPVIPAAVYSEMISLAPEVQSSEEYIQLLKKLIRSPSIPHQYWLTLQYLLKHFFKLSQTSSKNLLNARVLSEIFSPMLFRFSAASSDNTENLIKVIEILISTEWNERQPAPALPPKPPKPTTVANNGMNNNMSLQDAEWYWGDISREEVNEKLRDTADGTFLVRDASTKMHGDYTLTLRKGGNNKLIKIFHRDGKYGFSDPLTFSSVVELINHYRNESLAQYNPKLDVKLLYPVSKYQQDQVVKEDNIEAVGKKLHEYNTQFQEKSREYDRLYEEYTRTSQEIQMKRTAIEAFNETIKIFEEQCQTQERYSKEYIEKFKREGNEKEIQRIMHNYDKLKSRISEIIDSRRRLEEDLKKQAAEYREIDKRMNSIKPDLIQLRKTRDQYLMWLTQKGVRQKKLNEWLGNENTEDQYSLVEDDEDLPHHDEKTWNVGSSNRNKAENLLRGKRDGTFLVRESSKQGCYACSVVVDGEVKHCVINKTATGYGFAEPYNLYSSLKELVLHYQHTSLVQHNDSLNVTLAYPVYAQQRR
Sequence of PI3-kinase p110-delta/p85-alpha (O00329 whole entry): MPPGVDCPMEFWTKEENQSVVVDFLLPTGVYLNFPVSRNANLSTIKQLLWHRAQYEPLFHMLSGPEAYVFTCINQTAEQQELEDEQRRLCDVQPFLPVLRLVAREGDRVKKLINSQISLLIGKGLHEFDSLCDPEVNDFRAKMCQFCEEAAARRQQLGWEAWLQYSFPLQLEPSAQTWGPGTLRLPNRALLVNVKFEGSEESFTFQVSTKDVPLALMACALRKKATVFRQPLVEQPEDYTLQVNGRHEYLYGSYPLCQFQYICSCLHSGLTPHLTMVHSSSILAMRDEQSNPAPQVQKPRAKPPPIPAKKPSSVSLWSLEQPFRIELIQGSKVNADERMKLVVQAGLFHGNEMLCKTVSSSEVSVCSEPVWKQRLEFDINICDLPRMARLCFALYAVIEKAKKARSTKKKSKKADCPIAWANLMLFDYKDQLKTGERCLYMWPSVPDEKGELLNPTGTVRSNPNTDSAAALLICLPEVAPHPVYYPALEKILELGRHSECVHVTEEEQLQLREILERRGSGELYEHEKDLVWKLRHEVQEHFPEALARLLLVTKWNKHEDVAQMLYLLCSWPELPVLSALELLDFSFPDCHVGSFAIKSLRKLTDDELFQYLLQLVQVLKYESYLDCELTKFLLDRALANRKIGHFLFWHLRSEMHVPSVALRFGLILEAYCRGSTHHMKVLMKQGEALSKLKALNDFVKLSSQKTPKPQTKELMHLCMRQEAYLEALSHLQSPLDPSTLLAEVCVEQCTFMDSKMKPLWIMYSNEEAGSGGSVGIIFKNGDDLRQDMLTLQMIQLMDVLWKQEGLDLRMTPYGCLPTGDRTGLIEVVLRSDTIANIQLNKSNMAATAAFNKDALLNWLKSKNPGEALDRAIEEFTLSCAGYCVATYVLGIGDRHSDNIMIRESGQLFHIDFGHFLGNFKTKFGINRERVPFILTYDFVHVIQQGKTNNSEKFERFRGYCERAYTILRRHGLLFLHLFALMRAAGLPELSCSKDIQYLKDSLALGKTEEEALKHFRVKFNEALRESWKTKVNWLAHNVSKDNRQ
Sequence of PI3-kinase p110-alpha/p85-alpha (P27986 whole entry): as the sequence (P27986 whole entry) above
Sequence of PI3-kinase p110-alpha/p85-alpha (P42336 whole entry): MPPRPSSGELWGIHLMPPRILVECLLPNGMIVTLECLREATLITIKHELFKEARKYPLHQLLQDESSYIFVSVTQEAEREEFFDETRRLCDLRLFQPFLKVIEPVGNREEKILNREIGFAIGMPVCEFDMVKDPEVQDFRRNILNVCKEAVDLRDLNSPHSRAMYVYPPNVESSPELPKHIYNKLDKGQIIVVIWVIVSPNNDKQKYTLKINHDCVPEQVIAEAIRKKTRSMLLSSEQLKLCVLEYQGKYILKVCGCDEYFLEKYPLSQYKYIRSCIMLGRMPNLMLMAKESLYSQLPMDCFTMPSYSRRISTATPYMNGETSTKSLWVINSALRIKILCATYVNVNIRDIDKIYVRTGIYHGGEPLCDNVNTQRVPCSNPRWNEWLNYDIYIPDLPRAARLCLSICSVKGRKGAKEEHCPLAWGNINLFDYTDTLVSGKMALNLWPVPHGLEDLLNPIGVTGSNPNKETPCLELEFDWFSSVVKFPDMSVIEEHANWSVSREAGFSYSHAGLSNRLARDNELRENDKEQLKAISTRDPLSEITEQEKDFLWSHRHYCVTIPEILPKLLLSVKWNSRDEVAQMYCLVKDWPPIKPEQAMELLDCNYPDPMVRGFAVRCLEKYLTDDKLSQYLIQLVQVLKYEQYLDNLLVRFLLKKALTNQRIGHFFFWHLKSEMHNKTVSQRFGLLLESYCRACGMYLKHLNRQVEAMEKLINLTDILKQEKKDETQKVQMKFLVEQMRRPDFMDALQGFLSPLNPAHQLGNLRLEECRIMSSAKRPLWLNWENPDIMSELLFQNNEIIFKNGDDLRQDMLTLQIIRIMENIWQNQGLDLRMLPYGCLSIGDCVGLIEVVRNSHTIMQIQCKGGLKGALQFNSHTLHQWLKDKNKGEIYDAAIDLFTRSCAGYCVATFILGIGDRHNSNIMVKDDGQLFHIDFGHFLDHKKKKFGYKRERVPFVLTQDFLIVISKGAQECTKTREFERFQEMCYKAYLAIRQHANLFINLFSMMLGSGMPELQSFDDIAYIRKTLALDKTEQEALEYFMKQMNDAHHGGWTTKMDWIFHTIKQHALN
Sequence of Phosphatidylinositol 4,5-bisphosphate 3-kinase catalytic subunit gamma isoform (P48736 whole entry, canonical isoform): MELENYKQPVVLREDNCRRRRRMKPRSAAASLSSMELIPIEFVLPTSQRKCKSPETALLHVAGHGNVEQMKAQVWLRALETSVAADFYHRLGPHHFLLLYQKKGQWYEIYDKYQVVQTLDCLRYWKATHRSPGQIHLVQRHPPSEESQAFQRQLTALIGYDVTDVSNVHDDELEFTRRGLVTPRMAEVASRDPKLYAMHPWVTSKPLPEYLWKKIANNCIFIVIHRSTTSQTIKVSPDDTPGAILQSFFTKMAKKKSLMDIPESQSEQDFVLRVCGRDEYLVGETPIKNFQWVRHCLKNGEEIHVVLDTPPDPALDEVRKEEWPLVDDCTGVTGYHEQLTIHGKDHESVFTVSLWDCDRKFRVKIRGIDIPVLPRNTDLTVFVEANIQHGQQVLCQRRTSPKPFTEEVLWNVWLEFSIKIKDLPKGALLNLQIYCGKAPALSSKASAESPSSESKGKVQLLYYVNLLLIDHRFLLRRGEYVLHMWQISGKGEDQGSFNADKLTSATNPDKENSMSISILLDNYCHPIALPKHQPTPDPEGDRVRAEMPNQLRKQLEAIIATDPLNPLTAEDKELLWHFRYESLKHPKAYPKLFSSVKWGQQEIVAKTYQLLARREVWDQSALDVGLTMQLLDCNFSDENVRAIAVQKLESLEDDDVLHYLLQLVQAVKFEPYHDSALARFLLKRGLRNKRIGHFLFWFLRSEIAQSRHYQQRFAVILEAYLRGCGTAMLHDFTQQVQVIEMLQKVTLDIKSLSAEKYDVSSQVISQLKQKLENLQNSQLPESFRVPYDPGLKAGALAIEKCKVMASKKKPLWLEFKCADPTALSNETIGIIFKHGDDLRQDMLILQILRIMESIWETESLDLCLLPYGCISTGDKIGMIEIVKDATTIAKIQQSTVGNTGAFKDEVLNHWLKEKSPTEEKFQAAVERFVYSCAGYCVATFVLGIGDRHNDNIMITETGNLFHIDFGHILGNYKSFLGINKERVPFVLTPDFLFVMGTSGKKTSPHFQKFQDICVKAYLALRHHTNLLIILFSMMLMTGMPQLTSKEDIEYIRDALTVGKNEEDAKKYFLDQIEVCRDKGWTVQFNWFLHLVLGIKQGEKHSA

Compound | viability at 10 µM (SU-DHL-5) [%] | viability at 20 µM (MOLT-4) [%] | IC50 [1] [nM] | IC50 [2] [nM] | IC50 [3] [nM] | IC50 [4] [nM] | Ratio IC50 (Homo sapiens)
CCC[C@H](Nc1ncnc2nc[nH]c12)c1nc2cccc(F)c2c(=O)n1-c1ccccc1 | 34.4 | 60.7 | 385 | 440 | 72.2 | 1.08 | 66.8
Nc1cccc2nc([C@@H](Nc3ncnc4nc[nH]c34)C3CC3)n(-c3ccccc3)c(=O)c12 | 23.5 | 65.8 | 369 | 562 | 24.7 | 1.07 | 23.1
CCC[C@H](Nc1ncnc2nc[nH]c12)c1nc2cccc(C(F)(F)F)c2c(=O)n1-c1ccccc1 | 36.4 | 52.2 | 326 | > 1000 | 56.3 | 3.23 | 17.4
CC(C)[C@H](Nc1ncnc2nc[nH]c12)c1nc2cccc(F)c2c(=O)n1-c1ccccc1 | 63.4 | 86.2 | 878 | 1670 | 313 | 1.82 | 172
C[C@H](Nc1ncnc2nc[nH]c12)c1nc2cccc(F)c2c(=O)n1-c1ccccc1 | 46.1 | 63.7 | 152 | 145 | 15.3 | 0.5 | 30.6
CC[C@H](Nc1ncnc2nc[nH]c12)c1nc2cccc(N)c2c(=O)n1-c1ccccc1 | 45.8 | 83.6 | 475 | 287 | 24.7 | 1.3 | 19
O=c1c2cc(F)ccc2nc([C@@H](Nc2ncnc3nc[nH]c23)C2CC2)n1-c1ccccc1 | 24.4 | 68.1 | 295 | 200 | 29.2 | 1.09 | 26.8
O=c1c2c(F)cccc2nc([C@@H](Nc2ncnc3nc[nH]c23)C2CCC2)n1-c1ccccc1 | 43 | 76.5 | 879 | 854 | 155 | 2.05 | 75.6
CC(C)[C@H](Nc1ncnc2nc[nH]c12)c1nc2cccc(Cl)c2c(=O)n1-c1ccccc1 | 29.7 | 56.4 | 356 | 1040 | 62.5 | 0.5 | 125
CCC[C@H](Nc1ncnc2nc[nH]c12)c1nc2cccc(Cl)c2c(=O)n1-c1ccccc1 | 29.3 | 24.7 | 301 | 129 | 18.3 | 0.5 | 36.6
O=c1c2c(Cl)cccc2nc([C@@H](Nc2ncnc3nc[nH]c23)C2CC2)n1-c1ccccc1 | 36.7 | 56.5 | 205 | 87.6 | 10.4 | 0.6 | 17.3
O=c1c2c(Cl)cccc2nc([C@@H](Nc2ncnc3nc[nH]c23)C2CCC2)n1-c1ccccc1 | 52.8 | 54.7 | 490 | 470 | 63.8 | 1.7 | 37.5
C[C@H](Nc1ncnc2nc[nH]c12)c1nc2cccc(N)c2c(=O)n1-c1ccccc1 | 36.9 | 80.9 | 127 | 250 | 7.5 | 0.4 | 18.8
